Source: PubChem (several laboratories)
HNF4A DNA FP – change in binding of human HNF4 alpha to DNA | activity change, % at 10 µM | HNF4a-FITC DNA binding, fluorescence polarization, 1 h | P41235 | actives 0.3% (n = 360,000); in the data active = activity change above about 30%, passing the limit was not always enough
CSN deneddyl inh – inhibitors of human CSN-mediated cullin deneddylation; Q92905; actives 0.38% (n = 360,000); inhibition, % at 12.5 µM; Purified CSN, SCF-Nedd8-OG deneddylation, fluorescence polarization;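 active = pattern-corrected inhibition above about 35%, with an unprinted fluorescence ratio check between 0.5 and 1.5, limit read from the data, passing the limit was not always enough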
Target sequence (Q92905 whole entry, looked up, one chain of several): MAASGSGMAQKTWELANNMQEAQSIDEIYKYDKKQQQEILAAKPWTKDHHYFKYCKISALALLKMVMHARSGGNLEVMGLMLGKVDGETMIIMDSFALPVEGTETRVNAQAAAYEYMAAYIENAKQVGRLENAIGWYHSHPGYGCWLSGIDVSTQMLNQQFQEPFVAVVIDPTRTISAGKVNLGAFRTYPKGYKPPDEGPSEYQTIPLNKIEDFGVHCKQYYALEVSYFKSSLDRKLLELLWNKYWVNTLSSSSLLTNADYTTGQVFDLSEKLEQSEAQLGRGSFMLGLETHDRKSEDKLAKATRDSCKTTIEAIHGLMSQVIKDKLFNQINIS
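Assay system: HEK293T-derived human Csn5 enzyme; quantity: 0.24 nM enzyme; medium: Tris/NaCl/DTT buffer, pH 7.5; also added: substrate SCFSkp2-Nedd8OG, 10 nM; doses: 12.5 µM compound; schedule: 90 min reaction at room temperature; signal: FP; read-out: % inhibition of substrate cleavage by Csn5; benchmarks: substrate-only high control, full reaction low control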
CRFBP-R2 agonist – CRF-BP/CRF-R2 complex agonism; HEK293 CRF-R2/CRF-BP, calcium dye fluorescence (FLIPR); percent of saturating CRF peptide response; activation, % at 13.2 µM; actives 0.46% (n = 350,000); AID 588473;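 active = activation of at least 50%, plus an integration ratio under a set limit after plate pattern correction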
CRFBP-R2 block – CRF-BP/CRF-R2 complex antagonism; inhibition, % at 11.8 µM; HEK293 CRF-R2/CRF-BP, CRF-induced calcium fluorescence; actives 0.59% (n = 350,000);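 active = inhibition of the ligand-induced calcium signal above about 50% at the single tested concentration, limit read from the data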
Rpn11 block – inhibitors of human proteasome Rpn11 | AID 588493 | O00487 | human 26S proteasome, Ub4-pepOG fluorescence polarization; 20S core pre-blocked with epoxomicin | calls only at 20 µM | actives 0.59% (n = 360,000);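 active = inhibition at 20 µM, scaled to each plate's controls, above about 33%, limit read from the data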
TPT1 inh – C. albicans TPT1 enzyme inhibition | recombinant caTPT1, FP RNA substrate dephosphorylation | inhibition, % at 5 µM | actives 0.81% (n = 300,000);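 active = inhibition above the mean of all tested compounds plus 3 SD, set per screening campaign, cut at about 24% in these data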
caTPT1 confirm – TPT1 (C. albicans) inhibition, confirmation | shares compounds with TPT1 inh | recombinant caTPT1, fluorescence polarization, RNase T1 coupled | inhibition, % at 5 µM | actives 74% (n = 2,400) | AID 2149;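 active = inhibition above the primary screen limit, the mean inhibition of all tested compounds plus 3 SD, cut at about 25% in these data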
RNase T1 inh – counter-screen for TPT1 inhibitors: inhibitors of Aspergillus oryzae RNase T1 | shares compounds with TPT1 inh | inhibition, % at 5 µM | actives 83% (n = 2,400) | RNase T1 cleavage, fluorescence polarization, 1536-well;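 active = inhibition above the solvent-only control well mean plus 3 SD, limit set per screening run, cut at about 23% in these data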;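 also: inhibitors block cleavage so intact labeled substrate keeps polarization high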
Target sequence (P00651 whole entry, looked up): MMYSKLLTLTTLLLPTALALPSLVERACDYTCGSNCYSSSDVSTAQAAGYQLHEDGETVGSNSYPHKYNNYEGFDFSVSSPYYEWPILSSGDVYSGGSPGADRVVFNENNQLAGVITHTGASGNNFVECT
Numbers stand for hits; n = inactive; x = no result shown; + = active, no number. An excerpt weighted towards active compounds, which were near 2.3% of everything screened.

SMILES	HNF4A DNA FP	CSN deneddyl inh	CRFBP-R2 agonist	CRFBP-R2 block	Rpn11 block	TPT1 inh	caTPT1 confirm	RNase T1 inh
CCOC(=O)c1c(-c2ccc(OC)cc2)csc1/N=C/C1=C(O)CCCC1=O	n	n	n	n	n	139	33	50
Cc1ccc(N=Cc2cccc(O)c2O)c(C)c1	n	n	x	x	n	n	x	x
CC(=O)Nc1ccc(S(=O)(=O)Nc2nc3ccccc3nc2Nc2ccc(O)c(C(=O)O)c2)cc1	n	n	n	n	x	43	24	33
COC(=O)[C@@H]1C[C@@H]2CC[C@@H](O)C[C@@H]2N1Cc1ccccc1OS(=O)(=O)c1ccc(C)cc1	n	n	n	n	n	34	37	48
CN(C)c1ccc(/C=C(\Cl)c2nc3ccccc3s2)cc1	46.1	n	n	n	x	72.6	84.1	90.5
CC(OC(=O)CCN=C1NS(=O)(=O)c2ccccc21)C(=O)Nc1ccc(F)cc1Cl (stereo unspecified)	n	n	n	n	n	n	x	x
COC(=O)c1ccc(-c2sc3nc(N4CCOCC4)c4c(c3c2N)CCCC4)o1	x	x	n	n	x	58	57	68
CN(C)CCNc1ccc(-c2nn(C)c(=O)c3ccccc23)cc1[N+](=O)[O-]	n	n	n	n	n	n	x	x
COc1ccc(-c2cc(=Nc3c(C)n(C)n(-c4ccccc4)c3=O)c3ccccc3o2)cc1	n	n	n	n	n	n	x	x
Cc1ccc(F)cc1NC(=O)N1c2ccccc2NC(=O)CC1C (stereo unspecified)	n	n	n	n	n	n	x	x
CC(O)CCC(=O)NNC1=CC(=O)CC(C)(C)C1 (stereo unspecified)	x	x	x	x	x	n	x	x
N=c1n(CC(=O)c2ccc([N+](=O)[O-])cc2)c2ccccc2n1Cc1ccccc1Cl	n	n	n	n	n	n	x	x
N#C/C(=C\c1cc(O)c(O)c(O)c1)C(N)=O	n	n	n	n	n	33	27	36
O=C1c2cccc3cccc(c23)C(=O)N1CCO	n	n	n	n	n	x	x	x
COCCn1c(N)c(C#N)c2nc3ccccc3nc21	n	n	n	n	n	n	x	x
O=C(O)c1cccc(Cn2c(Cl)c(/C=N/Nc3ccccc3)sc2=O)c1	n	n	n	n	n	48	65	79
CCc1ccc(S(=O)(=O)Nc2ccc(O)c3c(=O)cc(-c4ccccc4Cl)oc23)cc1	n	n	n	n	n	n	x	x
COC(=O)c1ccc(C2C(C(=O)c3cc4ccccc4o3)=C(O)C(=O)N2c2cc(C)on2)cc1 (stereo unspecified)	n	n	n	n	n	44	n	26
COc1ccc(-n2nnnc2SCC(=O)c2cc3ccccc3o2)cc1	n	n	n	n	n	32	26	35
O=C1/C(=C\c2cccc(O)c2)SC(=S)N1Cc1ccccc1	n	n	n	n	n	n	x	x
Nc1c(Cl)cc2c(c1Oc1ccccc1)C(=O)c1ccccc1C2=O	n	n	n	n	n	25.1	30.4	40.9
CCC(C)(C)NC(=O)C(c1sccc1C)N(Cc1ccco1)C(=O)c1csnn1 (stereo unspecified)	n	n	n	n	n	n	x	x
CC(C)(C)OC(=O)CN1C(=O)S/C(=C\c2ccc(-c3cccc(C(=O)O)c3)o2)C1=O	x	x	x	x	x	n	x	x
O=C1/C(=C/c2ccccc2)Nc2ccccc21	n	n	n	n	x	63	64	70
CC(=O)c1ccc(C(=O)Nc2sc3c(c2C(N)=O)CCN(Cc2ccccc2)C3)cc1	n	n	x	x	x	132	140	141
Cc1cc(C)n(CC(O)Cn2c(C)c(C)c3ccccc32)n1 (stereo unspecified)	n	n	n	n	+	46	n	n
CCCCCC(=O)Nc1cccc(C2=NOC3(C2)C[C@H](C(N)=O)N(C(=O)CCCCC)C3)c1 (stereo partly specified)	n	n	n	n	n	n	x	x
CCN1C(=S)SC(=O)C1=C1C=C(C)N(CCO)C(C)=C1	n	n	n	n	n	37.8	52.6	62.3
O=C1c2ccccc2C(=O)N1CCSc1nc2ccccc2c(=O)n1CCCN1CCOCC1	n	n	n	n	n	n	x	x
